This passage reports IC50 results from ChEMBL document CHEMBL1148652, “Design of potent, orally available antagonists of the transient receptor potential vanilloid 1. Structure-activity relationships of 2-piperazin-1-yl-1H-benzimidazoles” (J Med Chem, 2006).

The target in assay [1] is T1, Transient receptor potential cation channel subfamily V member 1 (Rattus norvegicus, UniProt O35433). In words: Antagonist activity against capsaicin-induced 45calcium ion uptake in CHO cells expressing rat TRPV1. Format: functional, cell-based. Summed up:
(§1)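 CHO cells recombinantly expressing rat TRPV1; inhibition of 45Ca2+ uptake triggered by capsaicin or by acid, pH 5. Functional IC50 in nM, averaged over at least two independent experiments, each with three replicates per concentration.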

Assay [2] deals with T1, Transient receptor potential cation channel subfamily V member 1. In words: Antagonist activity against acid-induced 45calcium ion uptake in CHO cells expressing rat TRPV1 at pH5. Format: functional, cell-based. Summed up: as §1

Where “and” joins values, the source holds several entries; their conditions need not be identical. Equal entries are not always repeated. Bounds are passed on as bounds.

T1 sequence (O35433 whole entry): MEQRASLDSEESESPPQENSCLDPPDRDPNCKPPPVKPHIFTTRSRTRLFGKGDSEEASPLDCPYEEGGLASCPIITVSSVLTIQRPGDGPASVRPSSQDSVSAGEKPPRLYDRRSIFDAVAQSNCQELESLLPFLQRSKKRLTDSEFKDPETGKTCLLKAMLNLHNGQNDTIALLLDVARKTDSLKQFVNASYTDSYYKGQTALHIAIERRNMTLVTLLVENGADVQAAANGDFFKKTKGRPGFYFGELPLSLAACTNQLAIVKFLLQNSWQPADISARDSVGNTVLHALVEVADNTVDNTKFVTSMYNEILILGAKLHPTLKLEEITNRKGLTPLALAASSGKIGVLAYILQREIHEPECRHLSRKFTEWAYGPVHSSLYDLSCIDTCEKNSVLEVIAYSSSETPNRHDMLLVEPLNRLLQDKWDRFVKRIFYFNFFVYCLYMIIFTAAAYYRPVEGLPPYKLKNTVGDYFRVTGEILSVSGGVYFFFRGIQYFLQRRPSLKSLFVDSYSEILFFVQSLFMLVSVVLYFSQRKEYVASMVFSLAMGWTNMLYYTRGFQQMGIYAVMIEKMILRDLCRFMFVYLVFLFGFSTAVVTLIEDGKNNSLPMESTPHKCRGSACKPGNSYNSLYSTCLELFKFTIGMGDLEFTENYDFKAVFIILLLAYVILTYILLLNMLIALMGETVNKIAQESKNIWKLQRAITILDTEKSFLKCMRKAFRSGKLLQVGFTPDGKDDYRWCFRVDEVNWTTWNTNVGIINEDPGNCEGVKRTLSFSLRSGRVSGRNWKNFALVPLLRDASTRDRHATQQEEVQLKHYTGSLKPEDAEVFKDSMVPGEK

With `FC(F)(F)c1ccc2nc(N3CCN(c4ncccc4C(F)(F)F)CC3)n(Cc3ccccc3)c2c1`, the IC50 is 577 nM in assay [1]; 151 nM and 157 nM in assay [2]. In the case of `C[C@H]1CN(c2ncccc2Br)CCN1c1nc2c(-c3cc(F)c(F)c(F)c3)cc(C(F)(F)F)cc2[nH]1`, the concentration for half-maximal inhibition (IC50) in assay [1] amounted to 104 nM; in assay [2], 75 nM. As for `FC(F)(F)c1ccc2nc(N3CCN(c4c(Cl)cncc4Cl)CC3)[nH]c2c1`, the IC50 in assay [1] was determined as 1370 nM; in assay [2] it was 1990 nM. The corresponding values for `FC(F)(F)c1ccc2[nH]c(N3CCN(c4ncccc4C(F)(F)F)CC3)nc2n1` are 1090 nM and 1410 nM. The corresponding values for `FC(F)(F)c1cc(-c2cc3ccccc3s2)c2nc(N3CCN(c4ncccc4C(F)(F)F)CC3)[nH]c2c1` are 26 nM and 22 nM. The corresponding values for `FC(F)(F)c1cc(-c2cccs2)c2[nH]c(N3CCN(c4ncccc4C(F)(F)F)CC3)nc2c1` are 373 nM and 221 nM. For `C[C@@H]1CN(c2ncccc2Br)CCN1c1nc2c(-c3cc(F)c(F)c(F)c3)cc(C(F)(F)F)cc2[nH]1`, the IC50 in assay [1] was determined as 6.7 nM; in assay [2] it was 2.6 nM. The corresponding values for `FC(F)(F)c1cc(N2CCCCC2)c2[nH]c(N3CCN(c4ncccc4C(F)(F)F)CC3)nc2c1` are 29 nM and 21 nM. `NC(=O)c1cnc(N2CCN(c3nc4cc(C(F)(F)F)ccc4[nH]3)CC2)c(Cl)c1`: the values for the IC50 in assay [1] and in assay [2] were 430 nM and 1000 nM, respectively. The corresponding values for `CC(O)c1cnc(N2CCN(c3nc4ccc(C(F)(F)F)cc4[nH]3)CC2)c(Cl)c1` (racemic) are 461 nM and 652 nM. As to `C[C@@H]1CN(c2ncccc2C(F)(F)F)CCN1c1nc2ccc(C(F)(F)F)cc2[nH]1`, the IC50 in assay [1] turned out to be 48 nM; in assay [2] it was 35 nM. Regarding `Nc1cc(C(F)(F)F)cc2[nH]c(N3CCN(c4ncccc4C(F)(F)F)CC3)nc12`, in assay [2], the IC50 is > 4000 nM. For the compound `N#Cc1cccnc1N1CCN(c2nc3cc(C(F)(F)F)ccc3[nH]2)CC1`, the results for the IC50 in assay [1] and in assay [2] were 6290 nM and 7080 nM, respectively. The corresponding values for `FC(F)(F)c1cc(-c2ccccc2)c2nc(N3CCN(c4ncccc4C(F)(F)F)CC3)[nH]c2c1` are 141 nM and 68 nM.

With `C[C@@H]1CN(c2ncc(C(O)c3ccccc3)cc2C(F)(F)F)CCN1c1nc2c(-c3cc(F)c(F)c(F)c3)cc(C(F)(F)F)cc2[nH]1` (stereo not given in full), the IC50 in assay [1] was 2.8 nM; in assay [2] it was 3.7 nM. The corresponding values for `FC(F)(F)c1ccc(CNc2cc3[nH]c(N4CCN(c5ncccc5C(F)(F)F)CC4)nc3cc2C(F)(F)F)cc1` are 94 nM and 141 nM. The corresponding values for `FC(F)(F)c1ccc2[nH]c(N3CCN(c4c(Cl)cccc4Cl)CC3)nc2c1` are > 40000 nM and 1270 nM. For `Fc1ccc(Cc2cc(C(F)(F)F)cc3[nH]c(N4CCN(c5ncccc5C(F)(F)F)CC4)nc23)cc1F`, the IC50 in assay [1] is 71 nM; in assay [2], 52 nM. Regarding `FC(F)(F)c1ccnc(N2CCN(c3nc4cc(C(F)(F)F)ccc4[nH]3)CC2)c1`, the IC50 in assay [1] was > 5640 nM; in assay [2], 11900 nM. As for `CC(=O)c1cnc(N2CCN(c3nc4cc(C(F)(F)F)ccc4[nH]3)CC2)c(Cl)c1`, the IC50 in assay [1] came out at 581 nM; in assay [2], 832 nM. With `FC(F)(F)c1ccc2[nH]c(N3CCN(c4ncccc4I)CC3)nc2c1`, the IC50 is 221 nM in assay [1] and 310 nM in assay [2]. As for `FC(F)(F)c1ccc2nc(N3CCN(c4ccccc4C(F)(F)F)CC3)[nH]c2c1`, the results for the IC50 in assay [1] and in assay [2] were 2060 nM and 406 nM, respectively.

Consider `C[C@@H]1CN(c2ncc(CO)cc2Cl)CCN1c1nc2c(NCc3ccccc3)cc(C(F)(F)F)cc2[nH]1`, for which the IC50 in assay [1] worked out at 7 nM; in assay [2], 6.7 nM. The corresponding values for `CC(C)(C)c1ccc2nc(N3CCN(c4ncccc4Cl)CC3)[nH]c2c1` are 87 nM and 310 nM. For `Fc1ccc(-c2ccc3[nH]c(N4CCN(c5ncccc5C(F)(F)F)CC4)nc3c2)cc1F`, the IC50 turned out to be 1140 nM in assay [1] and 351 nM in assay [2]. As to `C[C@@H]1CN(c2ncc(C(=O)O)cc2Cl)CCN1c1nc2c(-c3cc(F)c(F)c(F)c3)cc(C(F)(F)F)cc2[nH]1`, the IC50 in assay [1] worked out at 46 nM; in assay [2] it was 27 nM. The corresponding values for `C[C@@H]1CN(c2nc3c(-c4cc(F)c(F)c(F)c4)cc(C(F)(F)F)cc3[nH]2)CCN1c1ncccc1Br` are 4.3 nM and 1.8 nM. Turning to `C=Cc1cnc(N2CCN(c3nc4c(-c5cc(F)c(F)c(F)c5)cc(C(F)(F)F)cc4[nH]3)[C@H](C)C2)c(Cl)c1`, the IC50 in assay [1] came out at 1.3 nM; in assay [2], 1.7 nM. Turning to `CCC[C@@H]1CN(c2ncccc2C(F)(F)F)CCN1c1nc2cc(C(F)(F)F)ccc2[nH]1`, the IC50 in assay [2] is > 4000 nM. With `FC(F)(F)c1ccc2[nH]c(N3CCN(c4ncncc4Cl)CC3)nc2c1`, the IC50 was 2110 nM in assay [1] and > 40000 nM in assay [2]. Consider `FC(F)(F)c1cc(C2CCC(C(F)(F)F)CC2)c2nc(N3CCN(c4ncccc4C(F)(F)F)CC3)[nH]c2c1` (stereo not given), for which the values for the IC50 in assay [1] and in assay [2] were 10 nM and 9 nM, respectively. With `CC(C)(C)c1ccc(-c2cc(C(F)(F)F)cc3[nH]c(N4CCN(c5ncccc5C(F)(F)F)CC4)nc23)cc1`, in assay [2], the IC50 came out at 4 nM. In the case of `FC(F)(F)c1cccnc1N1CCN(c2nc3ccc(Br)cc3[nH]2)CC1`, the concentration for half-maximal inhibition (IC50) was determined as 123 nM in assay [1] and 194 nM in assay [2]. For the compound `C[C@@H]1CN(c2ncc(CO)cc2Cl)CCN1c1nc2c(N(Cc3ccccc3)Cc3ccccc3)cc(C(F)(F)F)cc2[nH]1`, the results for the IC50 in assay [1] and in assay [2] were 1.9 nM and 0.9 nM, respectively.

On to `CN(C)c1ccc(-c2cc(C(F)(F)F)cc3[nH]c(N4CCN(c5ncccc5C(F)(F)F)CC4)nc23)cc1`, for which the IC50 was 108 nM in assay [1] and 69 nM in assay [2]. The corresponding values for `FC(F)(F)Oc1cccc(-c2cc(C(F)(F)F)cc3[nH]c(N4CCN(c5ncccc5C(F)(F)F)CC4)nc23)c1` are 26 nM and 21 nM. `O=[N+]([O-])c1cc(C(F)(F)F)cc2[nH]c(N3CCN(c4ncccc4C(F)(F)F)CC3)nc12`: the concentration for half-maximal inhibition (IC50) in assay [1] was 1660 nM; in assay [2], 878 nM. The corresponding values for `OCc1cnc(N2CCN(c3nc4ccc(C(F)(F)F)cc4[nH]3)CC2)c(Cl)c1` are 64 nM and 98 nM.

`COC(=O)c1ccc2nc(N3CCN(c4ncccc4C(F)(F)F)CC3)[nH]c2c1`: the IC50 in assay [1] was 1230 nM; in assay [2], > 4000 nM. In the case of `C[C@@H]1CN(c2ncc(N)cc2Cl)CCN1c1nc2c(-c3ccc(F)cc3)cc(C(F)(F)F)cc2[nH]1`, the values for the IC50 in assay [1] and in assay [2] were 98 nM and 33 nM, respectively.

For `C[C@H](O)c1cnc(N2CCN(c3nc4c(-c5cc(F)c(F)c(F)c5)cc(C(F)(F)F)cc4[nH]3)[C@H](C)C2)c(Cl)c1`, the values for the IC50 in assay [1] and in assay [2] were 2.6 nM and 3 nM, respectively. As for `C[C@@H]1CN(c2ncc([C@@H](C)O)cc2Cl)CCN1c1nc2c(-c3cc(F)c(F)c(F)c3)cc(C(F)(F)F)cc2[nH]1`, the IC50 in assay [1] was found to be 0.6 nM; in assay [2], 2.3 nM. The corresponding values for `CC[C@@H]1CN(c2ncccc2C(F)(F)F)CCN1c1nc2cc(C(F)(F)F)ccc2[nH]1` are 648 nM and > 4000 nM. The corresponding values for `CC(O)c1cnc(N2CCN(c3nc4c(-c5cc(F)c(F)c(F)c5)cc(C(F)(F)F)cc4[nH]3)[C@H](C)C2)c(C(F)(F)F)c1` (mixture of isomers) are 1.5 nM and 1 nM. The corresponding values for `FC(F)(F)c1ccc(-c2cc(C(F)(F)F)cc3[nH]c(N4CCN(c5ncccc5C(F)(F)F)CC4)nc23)cc1` are 51 nM and 37 nM. Turning to `Cc1ccc2[nH]c(N3CCN(c4ncccc4C(F)(F)F)CC3)nc2c1`, the 50% inhibitory concentration (IC50) in assay [2] is > 4000 nM. With `C[C@H]1CN(c2nc3c(-c4cc(F)c(F)c(F)c4)cc(C(F)(F)F)cc3[nH]2)CCN1c1ncccc1Br`, the IC50 in assay [1] stood at 767 nM; in assay [2], 254 nM. The corresponding values for `FC(F)(F)c1ccc2[nH]c(N3CCN(c4ccncc4Cl)CC3)nc2c1` are 3910 nM and 8030 nM. The corresponding values for `FC(F)(F)c1cc2[nH]c(N3CCN(c4ncccc4C(F)(F)F)CC3)nc2cc1Br` are 166 nM and 43 nM. As to `C[C@@H]1CN(c2ncc(CO)cc2Cl)CCN1c1nc2cc(C(F)(F)F)cc(NC(=O)C3CCCCC3)c2[nH]1`, the IC50 in assay [1] was found to be 1.6 nM; in assay [2], 1.2 nM. The corresponding values for `FC(F)(F)c1ccc(-c2cc3[nH]c(N4CCN(c5ncccc5C(F)(F)F)CC4)nc3cc2C(F)(F)F)cc1` are 8240 nM and 201 nM. The corresponding values for `FC(F)(F)c1cccnc1N1CCN(c2nc3ccc(Cl)cc3[nH]2)CC1` are 1130 nM and 17300 nM. With `C[C@@H]1CN(c2ncc(Br)cc2Cl)CCN1c1nc2c(-c3cc(F)c(F)c(F)c3)cc(C(F)(F)F)cc2[nH]1`, the IC50 amounted to 3.4 nM in assay [1] and 3.3 nM in assay [2].

With `FC(F)(F)c1cc(-c2cnccn2)c2nc(N3CCN(c4ncccc4C(F)(F)F)CC3)[nH]c2c1`, the figures for the half-inhibitory concentration (IC50) in assay [1] and in assay [2] were 129 nM and 51 nM, respectively. For the compound `C[C@@H]1CN(c2ncc(NC(=O)CO)cc2Cl)CCN1c1nc2c(-c3ccc(F)cc3)cc(C(F)(F)F)cc2[nH]1`, the figures for the IC50 in assay [1] and in assay [2] were 30 nM and 9.2 nM, respectively. The corresponding values for `Cc1cccnc1N1CCN(c2nc3ccc(C(F)(F)F)cc3[nH]2)CC1` are 402 nM and 1140 nM.

As for `Fc1cc(CNc2cc(C(F)(F)F)cc3[nH]c(N4CCN(c5ncccc5C(F)(F)F)CC4)nc23)cc(F)c1F`, the IC50 in assay [1] is 132 nM; in assay [2] it was 81 nM. The corresponding values for `FC(F)(F)c1cc(-c2nccs2)c2nc(N3CCN(c4ncccc4C(F)(F)F)CC3)[nH]c2c1` are 688 nM and 454 nM.

In the case of `FC(F)(F)c1ccc2[nH]c(N3CCN(c4ncccc4Cl)CC3)nc2c1`, the results for the IC50 in assay [1] and in assay [2] were 309 nM and 705 nM, respectively. Consider `FC(F)(F)c1ccc2nc(N3CCN(c4ncccc4C(F)(F)F)CC3)[nH]c2c1`, for which the IC50 in assay [2] was 301 nM.

In general, IC50 refers to the midpoint of a concentration-inhibition curve.
